ChEMBL document CHEMBL1138561, “Synthesis of novel N-protected hydrophobic phenylalanines and their application in potential antibacterials” (2009)
Converted amounts (≈) assume the structure as drawn.

Key:
[1] = test system: Staphylococcus aureus; test: Antibacterial activity against Staphylococcus aureus ATCC 6538 after 18 hrs; type: functional; settings: ATCC 6538, 18 h
Method in brief: (§1)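 Broth microdilution in Mueller–Hinton medium, with the inoculum a 1/10 dilution of seed culture. Peptoids were dissolved in 50% MeOH/H2O to 1 mg/mL, added to the top row and serially diluted down the plate. Plates were incubated at 37 °C with shaking at 100 rpm for 18 h, with two peptoids per plate.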

[2] = test system: Enterococcus faecalis; test: Antibacterial activity against vancomycin-sensitive Enterococcus faecalis; type: functional; method in brief: as §1

| SMILES | MIC [1] | MIC [2] |
| --- | --- | --- |
| C=CCOc1ccc(C[C@H](NC(C)=O)C(=O)N[C@@H](CCCCN)C(=O)N[C@H](CCCNC(=N)N)C(=O)N[C@@H](CC=C)C(=O)OCc2ccccc2)cc1.Cl.Cl | > 125 µg/mL | > 125 µg/mL |
| C=CC[C@H](NC(=O)[C@@H](CCCNC(=N)N)NC(=O)[C@H](CCCCN)NC(=O)[C@H](Cc1ccc(-c2cc3ccccc3c3ccccc23)cc1)NC(C)=O)C(=O)OCc1ccccc1.Cl.Cl | 7.8 µg/mL | > 125 µg/mL |
| C=CC[C@H](NC(=O)[C@H](CCCCN)NC(=O)[C@H](Cc1ccc(-c2c3ccccc3cc3ccccc23)cc1)NC(C)=O)C(=O)OC.Cl | 31.3 µg/mL | > 125 µg/mL |
| C=CC[C@H](NC(=O)[C@H](CCCCN)NC(=O)[C@H](Cc1ccc(-c2cc3ccccc3c3ccccc23)cc1)NC(C)=O)C(=O)OC.Cl | 15.6 µg/mL | > 125 µg/mL |
| C=CC[C@H](NC(=O)[C@@H](CCCNC(=N)N)NC(=O)[C@H](CCCCN)NC(=O)[C@H](Cc1ccc(-c2c3ccccc3cc3ccccc23)cc1)NC(C)=O)C(=O)OCc1ccccc1.Cl.Cl | 15.6 µg/mL | > 125 µg/mL |
| CN[C@H](CC(C)C)C(=O)N[C@H]1C(=O)N[C@@H](CC(N)=O)C(=O)N[C@H]2C(=O)N[C@H]3C(=O)N[C@H](C(=O)N[C@H](C(=O)O)c4cc(O)cc(O)c4-c4cc3ccc4O)[C@H](O)c3ccc(c(Cl)c3)Oc3cc2cc(c3O[C@@H]2O[C@H](CO)[C@@H](O)[C@H](O)[C@H]2O[C@H]2C[C@](C)(N)[C@H](O)[C@H](C)O2)Oc2ccc(cc2Cl)[C@H]1O [VANCOMYCIN] | 1.95 µg/mL (≈ 1.35 µM) | – |
